According to ChEMBL document CHEMBL2390932, “(+)-Usnic acid enamines with remarkable cicatrizing properties” (Bioorg Med Chem, 2013):
Converted amounts (≈) assume the structure as drawn. The source made the active and inactive calls. The calls are words filed in the database; no cut-off is given here.

How the values were obtained:
A-431 = assay: Cytotoxicity against human A431 cells after 24 hrs by neutral red dye uptake assay; type: functional, cell-based; conditions: A-431, 24 h
Summary of the method: (§1)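 Cells kept in DMEM with 10% FBS at 37 °C, 5% CO2. Seeded at 20,000 cells/well, grown 24 h, then exposed 24 h to a concentration series. Neutral red (0.05%) added for 3 h at 37 °C, dye extracted with 1% acetic acid in 50% ethanol, absorbance read at 540 nm. IC50, IC05 and 95% confidence intervals derived from a downhill logistic curve fit.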

HaCaT [1] = assay: Cytotoxicity against human HaCaT cells after 24 hrs by neutral red dye uptake assay; type: cell-based; conditions: for IC50: Homo sapiens, HaCaT; for IC05: human, hacat; summary of the method: as §1
[2] = target: T1, Neutrophil elastase (Homo sapiens) (UniProt P08246); assay: Inhibition of human neutrophil elastase assessed as N-methoxysuccinyl-Ala-Ala-Pro-Val p-nitroanilide conversion to p-nitroaniline at 100 ug/ml after 1 hr by spectrophotometric analysis relative to control
T1 sequence (whole entry): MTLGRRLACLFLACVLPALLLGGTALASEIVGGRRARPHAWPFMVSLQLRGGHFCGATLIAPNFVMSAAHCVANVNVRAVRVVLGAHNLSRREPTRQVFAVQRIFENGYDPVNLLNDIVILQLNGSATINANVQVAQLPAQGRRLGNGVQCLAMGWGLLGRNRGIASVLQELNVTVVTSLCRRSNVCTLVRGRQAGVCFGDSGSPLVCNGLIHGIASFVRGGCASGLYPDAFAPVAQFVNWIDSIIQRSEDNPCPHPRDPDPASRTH
Summary of the method: (§2)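 Sample and human neutrophil elastase (17 mU/ml) mixed in 0.1 M Tris–HCl, pH 7.5, and held 5 min at 25 °C. MeOSuc-Ala-Ala-Pro-Val p-nitroanilide was added and the mixture incubated 1 h at 37 °C. Reaction stopped with soybean trypsin inhibitor (1 mg/ml); p-nitroaniline absorbance read immediately. Inhibition given as % with S.E.M.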

Hathewaya histolytica [3] = assay: Inhibition of Clostridium histolyticum collagenase using N-[3-(2-Furyl)acryloyl]-Leu-Gly-Pro-Ala as substrate at 100 ug/ml after 15 mins by spectrophotometric analysis relative to control
Summary of the method: (§3)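 Samples dissolved in DMSO and diluted in 50 mM Tricine buffer (0.4 M NaCl, 0.01 M CaCl2, pH 7.5). Clostridium histolyticum collagenase and sample preincubated 5 min at 25 °C, then incubated 15 min. FALGPA substrate, prepared at 2 mM in the same buffer, was then added. Inhibition given as % with S.E.M.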

Rattus norvegicus = assay: Wound healing activity in Sprague-Dawley rat linear incision wound model assessed as tensile strength of wound applied topically qd for 9 days measured on day 10 by tensiometer (reference value: 10.6%); type: functional
Bos taurus [4] = species: Bos taurus; assay: Inhibition of bovine hyaluronidase assessed as sodium hyaluronate conversion to N-acetylglucosamine at 50 ug/ml by spectrophotometric analysis relative to control
Hathewaya histolytica [5] = assay: Inhibition of Clostridium histolyticum collagenase using N-[3-(2-Furyl)acryloyl]-Leu-Gly-Pro-Ala as substrate at 50 ug/ml after 15 mins by spectrophotometric analysis relative to control; summary of the method: as §3
Mus musculus [6] = assay: Wound healing activity in Swiss albino mouse circular excision wound model assessed as hydroxyproline content in skin applied topically qd after 7 days by spectrophotometric analysis; type: functional
Summary of the method: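 Skin from ointment-treated mouse wounds (7 days) dried at 60–70 °C to constant weight, then hydrolyzed in 6 N HCl for 3 h at 130 °C. Hydrolysate neutralized to pH 7, oxidized with chloramine T and reacted with Ehrlich reagent at 60 °C. Read at 557 nm and reported as mg/g with S.E.M.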

Mus musculus [7] = assay: Wound healing activity in Swiss albino mouse circular excision wound model assessed as wound contraction applied topically qd after 6 days (reference value: 3.41%); type: functional
HaCaT [8] = assay: Wound healing activity in human HaCaT cells assessed as wound closure rate at 2.5 ug/mL after 24 hrs by inverted microscopic analysis; type: functional, cell-based
Summary of the method: (§4)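 Confluent HaCaT monolayers scratched with a pipette tip, washed, re-fed with medium and exposed to compound for 24 h; 20% (v/v) platelet lysate served as positive control. Cells fixed in 3.7% formaldehyde and stained with 0.1% toluidine blue. Wound width measured by inverted microscope with camera at 0 and 24 h; closure taken as the width difference. Results expressed relative to control mean (100%), two independent experiments, n = 20 each.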

HaCaT [9] = assay: Wound healing activity in human HaCaT cells assessed as wound closure rate at 5 uM after 24 hrs by inverted microscopic analysis; type: functional, cell-based; summary of the method: as §4
HaCaT [10] = assay: Wound healing activity in human HaCaT cells assessed as wound closure rate at 2.2 ug/mL after 24 hrs by inverted microscopic analysis; type: functional, cell-based; summary of the method: as §4
Mus musculus [11] = assay: Wound healing activity in Swiss albino mouse circular excision wound model assessed as wound contraction applied topically qd after 8 days (reference value: 2.18%); type: functional
Mus musculus [12] = assay: Wound healing activity in Swiss albino mouse circular excision wound model assessed as wound contraction applied topically qd after 10 days (reference value: 6.29%); type: functional
HaCaT [13] = assay: Wound healing activity in human HaCaT cells assessed as wound closure rate at 1.7 ug/mL after 24 hrs by inverted microscopic analysis; type: functional, cell-based; summary of the method: as §4
Mus musculus [14] = assay: Wound healing activity in Swiss albino mouse circular excision wound model assessed as wound contraction applied topically qd after 4 days relative to control; type: functional; set-up: concentration or dose not given beside the values
HaCaT [15] = assay: Wound healing activity in human HaCaT cells assessed as wound closure rate at 2 ug/mL after 24 hrs by inverted microscopic analysis; type: functional, cell-based; summary of the method: as §4
Bos taurus [16] = species: Bos taurus; assay: Inhibition of bovine hyaluronidase assessed as sodium hyaluronate conversion to N-acetylglucosamine at 100 ug/ml by spectrophotometric analysis relative to control
Mus musculus [17] = assay: Wound healing activity in Swiss albino mouse circular excision wound model assessed as wound contraction applied topically qd measured on the same day relative to control; type: functional; set-up: concentration or dose not given beside the values
[18] = target: T1, Neutrophil elastase (Homo sapiens); assay: Inhibition of human neutrophil elastase assessed as N-methoxysuccinyl-Ala-Ala-Pro-Val p-nitroanilide conversion to p-nitroaniline at 50 ug/ml after 1 hr by spectrophotometric analysis relative to control; summary of the method: as §2
Mus musculus [19] = assay: Wound healing activity in Swiss albino mouse circular excision wound model assessed as wound contraction applied topically qd after 2 days relative to control; type: functional; set-up: concentration or dose not given beside the values
HaCaT [20] = assay: Wound healing activity in human HaCaT cells assessed as wound closure rate at 2.1 ug/mL after 24 hrs by inverted microscopic analysis; type: functional, cell-based; summary of the method: as §4

SMILES | IC50 (HaCaT [1]) [µg/mL] | IC05 (HaCaT [1]) [µg/mL] | inhibition [2] [%] | inhibition (Hathewaya histolytica [3]) [%] | Activity (Rattus norvegicus) [%] | inhibition (Bos taurus [4]) [%] | inhibition (Hathewaya histolytica [5]) [%] | Activity (Mus musculus [6]) [mg/g] | Activity (Mus musculus [7]) [%] | Activity (HaCaT [8]) | Activity (HaCaT [9]) | Activity (HaCaT [10]) | Activity (Mus musculus [11]) [%] | Activity (Mus musculus [12]) [%] | Activity (HaCaT [13]) | Activity (Mus musculus [14]) [%] | Activity (HaCaT [15]) | inhibition (Bos taurus [16]) [%] | Activity (Mus musculus [17]) [%] | inhibition [18] [%] | further results
CC(=O)c1c(O)c(C)c(O)c2c1OC1=CC(=O)/C(=C(/C)NCC(=O)O)C(=O)[C@@]12C | 5.8 (≈ 14.5 µM) | 0.2 | – | – | – | – | – | – | – | – | – | – | – | – | – | – | – | – | – | – | IC50 (A-431): 4.1 µg/mL (≈ 10.2 µM)
CC(=O)c1c(O)c(C)c(O)c2c1OC1=CC(=O)/C(=C(/C)NCCc3c[nH]c4ccccc34)C(=O)[C@@]12C | 5.3 (≈ 10.9 µM) | 2.5 | – | – | – | – | – | – | – | – | – | – | – | – | – | – | – | – | – | – | IC50 (A-431): 29 µg/mL (≈ 59.6 µM)
O=C(O[C@@H]1Cc2c(O)cc(O)cc2O[C@@H]1c1cc(O)c(O)c(O)c1)c1cc(O)c(O)c(O)c1 | – | – | 88.2 | 41.2 | – | – | – | – | – | – | – | – | – | – | – | – | – | – | – | – | –
CC(=O)c1c(O)c(C)c(O)c2c1OC1=CC(=O)/C(=C(/C)N[C@@H](CCCNC(=N)N)C(=O)O)C(=O)[C@@]12C | 163 (≈ 326 µM) | 16 | – | – | – | – | – | – | – | – | – | – | – | – | – | – | – | – | – | – | –
CC(=O)c1c(O)c(C)c(O)c2c1OC1=CC(=O)/C(=C(/C)NCCS)C(=O)[C@@]12C | 155 (≈ 384 µM) | 43 | 20.4 | 27.3 | 35.2 | 10.2 | 19.5 | 39.8 | 10.25 | Active | Active | Active | 4.42 | 1.39 | Active | 13.74 | Active | 15.6 | 19.46 | 15.3 | Activity (Mus musculus [19]): 16.41%; Activity (HaCaT [20]): Active
CC(=O)c1c(O)c(C)c(O)c2c1OC1=CC(=O)/C(=C(/C)NCCSSCCN/C(C)=C3\C(=O)C=C4Oc5c(C(C)=O)c(O)c(C)c(O)c5[C@@]4(C)C3=O)C(=O)[C@@]12C | – | – | 30.1 | 29.3 | 15.91 | 10 | 20.8 | 20.4 | 12.48 | – | – | – | 6.48 | 2.96 | – | 15.92 | – | 18.3 | 19.25 | 21.3 | Activity (Mus musculus [19]): 17.95%
CC(=O)c1c(O)c(C)c(O)c2c1OC1=CC(=O)/C(=C(/C)NCCCC(=O)O)C(=O)[C@@]12C | 150 (≈ 349 µM) | 67 | 30.3 | 49.2 | 47.6 | 25.8 | 21.4 | 43 | 9.01 | Active | Active | Active | 3.84 | 0.66 | Active | 12.81 | Active | 39.4 | 19.7 | 25.1 | Activity (Mus musculus [19]): 16.03%; Activity (HaCaT [20]): Active
CC(=O)c1c(O)c(C)c(O)c2c1OC1=CC(=O)/C(=C(/C)N)C(=O)[C@@]12C | – | – | 15.3 | 33.1 | – | 35.3 | 20.7 | – | – | – | – | – | – | – | – | – | – | 41.9 | – | 13.3 | –
CC(=O)c1c(O)c(C)c(O)c2c1OC1=CC(=O)/C(=C(/C)N[C@@H](Cc3c[nH]cn3)C(=O)O)C(=O)[C@@]12C | 36 (≈ 74.8 µM) | 1.7 | – | – | – | – | – | – | – | – | – | – | – | – | – | – | – | – | – | – | –
CC(=O)C1=C(O)C=C2Oc3c(C(C)=O)c(O)c(C)c(O)c3[C@@]2(C)C1=O [(+)-USNIC ACID] | 24 (≈ 69.7 µM) | 0.5 | 36.4 | 51.2 | 31.9 | 14.4 | 27.1 | 36.1 | 10.25 | Active | Active | Active | 5.62 | 1.85 | Active | 14.1 | Active | 33.1 | 19.59 | 22.1 | IC50 (A-431): 15 µg/mL (≈ 43.6 µM); Activity (Mus musculus [19]): 17.04%; Activity (HaCaT [20]): Active
CC(=O)c1c(O)c(C)c(O)c2c1OC1=CC(=O)/C(=C(/C)N[C@@H](Cc3ccc(O)cc3)C(=O)O)C(=O)[C@@]12C | 13 (≈ 25.6 µM) | 1.3 | – | – | – | – | – | – | – | Active | Active | Active | – | – | Active | – | Active | – | – | – | IC50 (A-431): 36 µg/mL (≈ 70.9 µM); Activity (HaCaT [20]): Active
O=C(OC[C@H]1O[C@@H](OC(=O)c2cc(O)c(O)c(OC(=O)c3cc(O)c(O)c(O)c3)c2)[C@H](OC(=O)c2cc(O)c(O)c(OC(=O)c3cc(O)c(O)c(O)c3)c2)[C@@H](OC(=O)c2cc(O)c(O)c(OC(=O)c3cc(O)c(O)c(O)c3)c2)[C@@H]1OC(=O)c1cc(O)c(O)c(OC(=O)c2cc(O)c(O)c(O)c2)c1)c1cc(O)c(O)c(OC(=O)c2cc(O)c(O)c(O)c2)c1 | – | – | – | – | – | – | – | – | – | – | – | – | – | – | – | – | – | 76.3 | – | – | –
CC(=O)c1c(O)c(C)c(O)c2c1OC1=CC(=O)/C(=C(/C)NCCS(=O)(=O)O)C(=O)[C@@]12C | 47 (≈ 104 µM) | – | – | – | 29.3 | – | – | 30.8 | 11.42 | Active | Active | Active | 5.04 | 2.29 | Active | 14.52 | Active | – | 19.33 | – | Activity (Mus musculus [19]): 17.74%; Activity (HaCaT [20]): Active
